In ChEMBL document CHEMBL1154472, “Synthesis and anti-HIV-1 integrase activities of 3-aroyl-2,3-dihydro-1,1-dioxo-1,4,2-benzodithiazines” (Eur J Med Chem, 2009):

Assays:
[1] = biological target: T1, Human immunodeficiency virus type 1 integrase (Human immunodeficiency virus 1, UniProt Q7ZJM1); assay: Inhibition of HIV1 integrase strand transfer activity in presence of magnesium
Method in brief: (§1)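 Wild-type HIV-1 IN (200 nM final), expressed in E. coli BL21(DE3)pLysS, was preincubated with inhibitor for 30 min at 30 °C in HEPES/MOPS buffer containing glycerol, BSA and 10% DMSO, with Mg2+ as the cofactor. IC50 was derived.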

[2] = biological target: T1, Human immunodeficiency virus type 1 integrase; assay: Inhibition of HIV1 integrase 3'-end processing activity
Method in brief: (§2)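 Wild-type HIV-1 IN, expressed in E. coli BL21(DE3)pLysS after 1 mM IPTG induction, was preincubated at 200 nM final with inhibitor at 30 °C for 30 min. The buffer held 50 mM NaCl, HEPES pH 7.5, 10% glycerol, 7.5 mM MnCl2, 0.1 mg/ml BSA, 10 mM 2-mercaptoethanol, 10% DMSO and 25 mM MOPS pH 7.2. IC50 was taken from the reaction.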

[3] = biological target: T2, Human immunodeficiency virus type 1 integrase (Human immunodeficiency virus 1, UniProt Q7ZJM1, Y99S); assay: Inhibition of HIV1 integrase Y99S mutant strand transfer activity
[4] = biological target: T2, Human immunodeficiency virus type 1 integrase; assay: Inhibition of HIV1 integrase Y99S mutant 3'-end processing activity
[5] = biological target: T3, Human immunodeficiency virus type 1 integrase (Human immunodeficiency virus 1, UniProt Q7ZJM1, H114A); assay: Inhibition of HIV1 integrase H114A mutant strand transfer activity
[6] = biological target: T1, Human immunodeficiency virus type 1 integrase; assay: Inhibition of HIV1 integrase 3'-end processing activity in presence of magnesium; method in brief: as §1
[7] = biological target: T1, Human immunodeficiency virus type 1 integrase; assay: Inhibition of HIV1 integrase strand transfer activity; method in brief: as §2
[8] = biological target: T3, Human immunodeficiency virus type 1 integrase; assay: Inhibition of HIV1 integrase H114A mutant 3'-end processing activity

T1 sequence (Q7ZJM1 whole entry): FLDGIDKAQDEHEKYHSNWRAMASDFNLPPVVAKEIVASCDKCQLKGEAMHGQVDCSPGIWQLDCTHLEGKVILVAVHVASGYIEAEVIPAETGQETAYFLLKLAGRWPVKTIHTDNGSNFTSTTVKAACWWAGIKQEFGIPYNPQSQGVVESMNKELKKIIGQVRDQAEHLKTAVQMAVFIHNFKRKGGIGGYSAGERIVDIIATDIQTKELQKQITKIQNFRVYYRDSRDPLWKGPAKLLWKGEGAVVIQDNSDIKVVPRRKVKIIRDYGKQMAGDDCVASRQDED
T3 sequence (Q7ZJM1 entry or part of it H114A): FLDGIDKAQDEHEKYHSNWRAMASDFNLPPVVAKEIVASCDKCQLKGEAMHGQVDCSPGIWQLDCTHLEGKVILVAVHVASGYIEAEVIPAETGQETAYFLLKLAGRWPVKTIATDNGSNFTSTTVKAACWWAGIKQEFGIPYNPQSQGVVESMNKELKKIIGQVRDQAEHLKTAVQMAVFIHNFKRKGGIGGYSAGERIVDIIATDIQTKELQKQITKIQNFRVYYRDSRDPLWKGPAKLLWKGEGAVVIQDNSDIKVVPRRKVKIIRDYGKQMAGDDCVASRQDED
T2 sequence (Q7ZJM1 entry or part of it Y99S): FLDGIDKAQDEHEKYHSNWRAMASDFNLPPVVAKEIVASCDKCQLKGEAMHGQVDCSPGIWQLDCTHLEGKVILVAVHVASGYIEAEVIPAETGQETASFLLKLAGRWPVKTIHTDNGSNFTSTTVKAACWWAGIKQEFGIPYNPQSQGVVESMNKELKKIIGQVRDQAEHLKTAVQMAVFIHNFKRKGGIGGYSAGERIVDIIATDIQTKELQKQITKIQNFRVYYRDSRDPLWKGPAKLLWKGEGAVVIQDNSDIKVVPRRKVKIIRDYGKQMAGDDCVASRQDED

Compound | IC50 [2] | IC50 [7] | IC50 [1] | IC50 [3] | IC50 [4] | IC50 [5] | IC50 [6] | IC50 [8]
Cc1cc2c(cc1Cl)SC(C(=O)c1ccccc1)NS2(=O)=O (centres undefined) | 7 µM | 5 µM | 27 µM | 18 µM | 90 µM | 9 µM | 60 µM | 15 µM
Cc1cc2c(cc1Cl)SC(C(=O)c1ccccc1)=NS2(=O)=O | 12 µM | 12 µM | – | 18 µM | 90 µM | 9 µM | – | 15 µM
Cc1cc(Cl)cc2c1S(=O)(=O)NC(C(=O)c1ccc(Cl)cc1)S2 (centres undefined) | 23 µM | 14 µM | – | – | – | – | – | –
O=C(c1ccc(Cl)cc1)C1NS(=O)(=O)c2ccc(Cl)cc2S1 (centres undefined) | 8 µM | 4 µM | 25 µM | 20 µM | 100 µM | 18 µM | 51 µM | 20 µM
Cc1cc(Cl)cc2c1S(=O)(=O)NC(C(=O)c1ccc(Cl)c(Cl)c1)S2 (centres undefined) | 20 µM | 14 µM | – | – | – | – | – | –
Cc1cc(Cl)cc2c1S(=O)(=O)NC(C(=O)c1ccc3ccccc3c1)S2 (centres undefined) | 9 µM | 6 µM | 51 µM | 23 µM | 70 µM | 23 µM | 83 µM | 33 µM
O=C(c1ccc(Cl)c(Cl)c1)C1NS(=O)(=O)c2ccc(Cl)cc2S1 (centres undefined) | 9 µM | 5 µM | 25 µM | 20 µM | 90 µM | 18 µM | 58 µM | 18 µM
Cc1cc2c(cc1Cl)SC(C(=O)c1ccc(Cl)c(Cl)c1)NS2(=O)=O (centres undefined) | 20 µM | 10 µM | – | – | – | – | – | –
Cc1cc2c(cc1Cl)SC(C(=O)c1ccc(Cl)cc1)=NS2(=O)=O | 30 µM | 65 µM | – | 20 µM | 90 µM | 16 µM | – | 18 µM
Cc1cc2c(cc1Cl)SC(C(=O)c1ccc(Br)cc1)NS2(=O)=O (centres undefined) | 4 µM | 3 µM | – | – | – | – | – | –
Cc1cc2c(cc1Cl)SC(C(=O)c1cccc([N+](=O)[O-])c1)NS2(=O)=O (centres undefined) | 32 µM | 28 µM | – | – | – | – | – | –
Cc1cc(Cl)cc2c1S(=O)(=O)N=C(C(=O)c1ccc3ccccc3c1)S2 | 22 µM | 7 µM | – | 23 µM | 70 µM | 23 µM | – | 33 µM
O=C(C1=NS(=O)(=O)c2ccc(Cl)cc2S1)c1ccc(Cl)c(Cl)c1 | 61.2 µM | 124 µM | – | 20 µM | 90 µM | 18 µM | – | 18 µM
O=C(C1=NS(=O)(=O)c2ccc(Cl)cc2S1)c1ccc2ccccc2c1 | 8 µM | 8 µM | – | 15 µM | 100 µM | 15 µM | – | 9 µM
O=C(c1ccc2ccccc2c1)C1NS(=O)(=O)c2ccc(Cl)cc2S1 (centres undefined) | 8 µM | 3 µM | 28 µM | 15 µM | 100 µM | 15 µM | 55 µM | 9 µM
O=C(c1ccc(Cl)c(Cl)c1)C1NS(=O)(=O)c2ccccc2S1 (centres undefined) | 22 µM | 15 µM | – | – | – | – | – | –
Cc1cc2c(cc1Cl)SC(C(=O)c1ccc(Cl)cc1)NS2(=O)=O (centres undefined) | 6 µM | 4 µM | 40 µM | 20 µM | 90 µM | 16 µM | 63 µM | 18 µM
O=C(C1=NS(=O)(=O)c2ccc(Cl)cc2S1)c1ccc(Cl)cc1 | 100 µM | 90 µM | – | 20 µM | 100 µM | 18 µM | – | 20 µM

Continued, in another order:

IC50 [2] | IC50 [7] | Compound | IC50 [1] | IC50 [3] | IC50 [4] | IC50 [5] | IC50 [6] | IC50 [8]
22 µM | 25 µM | Cc1cc(Cl)cc2c1S(=O)(=O)N=C(C(=O)c1ccc(Cl)cc1)S2 | – | – | – | – | – | –
17 µM | 25 µM | Cc1cc(Cl)cc2c1S(=O)(=O)N=C(C(=O)c1ccc(Cl)c(Cl)c1)S2 | – | – | – | – | – | –
38 µM | 17 µM | COc1ccc(C(=O)C2NS(=O)(=O)c3cc(C)c(Cl)cc3S2)cc1 (centres undefined) | – | – | – | – | – | –
57 µM | 50 µM | Cc1cc2c(cc1Cl)SC(C(=O)c1cccc([N+](=O)[O-])c1)=NS2(=O)=O | – | – | – | – | – | –
15 µM | 7 µM | Cc1cc2c(cc1Cl)SC(C(=O)c1ccc(Cl)c(Cl)c1)=NS2(=O)=O | – | – | – | – | – | –
28 µM | 3 µM | Cc1cc2c(cc1Cl)SC(C(=O)c1ccc3ccccc3c1)=NS2(=O)=O | – | – | – | – | – | –
30 µM | 33 µM | COc1ccc(C(=O)C2=NS(=O)(=O)c3cc(C)c(Cl)cc3S2)cc1 | – | – | – | – | – | –
57 µM | 30 µM | Cc1cc2c(cc1Cl)SC(C(=O)c1ccc3ccccc3c1)NS2(=O)=O (centres undefined) | – | – | – | – | – | –
30 µM | 30 µM | Cc1cc2c(cc1Cl)SC(C(=O)c1ccc(Br)cc1)=NS2(=O)=O | – | – | – | – | – | –
